{"source": "ChEMBL document CHEMBL1124562", "about": "“(3-Amino-2-oxoalkyl)phosphonic acids and their analogues as novel inhibitors of D-alanine:D-alanine ligase” (J Med Chem, 1989)", "key": {"Enterococcus faecalis [1]": {"system": "Enterococcus faecalis", "assay": "Percent inhibition of DAla-DAla Ligase at 10e -3 M of the compound", "procedure,_shortened": "(§1)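 Enzyme was a 50% ammonium sulphate fraction from sonicated Streptococcus faecalis ATCC 8043 extract (0.38 units/mg). Inhibitor was preincubated 40 min at room temperature with enzyme, 0.008 M MgCl2, 0.01 M KCl and 0.05 M Tris-Cl pH 7.9. Then 0.005 M ATP and 0.005 M (14C-1)-D-alanine were added and the mix held 30 min at 37 °C. Radiolabelled product was resolved by silica TLC and integrated.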"}, "[2]": {"assay": "Inhibition of DAla-DAla Ligase by the compound", "design": "species or system Enterococcus faecalis", "procedure,_shortened": "as §1"}, "[3]": {"assay": "Inhibition of DAla-DAla Ligase at 10e -3 M of the compound", "design": "species or system Enterococcus faecalis", "procedure,_shortened": "as §1"}, "[4]": {"assay": "Inhibition of D-Alanine-D-Alanine Ligase Ligase by the compound", "design": "species or system Enterococcus faecalis", "procedure,_shortened": "as §1"}, "Enterococcus faecalis [5]": {"system": "Enterococcus faecalis", "assay": "Percent inhibition of D-Alanine-D-Alanine Ligase at 10e-3 M of the compound", "procedure,_shortened": "as §1"}, "Enterococcus faecalis [6]": {"system": "Enterococcus faecalis", "assay": "Percent inhibition of DAla-DAla Ligase at 10e-3 M of the compound", "procedure,_shortened": "as §1"}}, "note": "pIC50, pKi: −log10 of the molar value."}
{"smiles": "C[C@@H](N)C(=O)NP(=O)(O)O", "values": [{"measurement": "inhibition", "setting": "Enterococcus faecalis [1]", "result": 85, "unit": "%"}, {"measurement": "pKi", "setting": "[2]", "result": 4.30}]}
{"smiles": "C[C@@H](N)P(=O)(O)O", "values": [{"measurement": "pIC50", "setting": "[3]", "result": 3.03}]}
{"smiles": "NC(CCC(=O)CP(=O)(O)O)C(=O)O", "note": "(centres undefined)", "values": [{"measurement": "pKi", "setting": "[4]", "result": 3.30}]}
{"smiles": "CC(C(=O)[C@@H](C)N)P(=O)(O)O", "note": "(some centres undefined)", "values": [{"measurement": "inhibition", "setting": "Enterococcus faecalis [5]", "result": 18, "unit": "%"}]}
{"smiles": "N[C@@H]1CONC1=O", "note": "[CYCLOSERINE]", "values": [{"measurement": "pKi", "setting": "[2]", "result": 3.60}]}
{"smiles": "C[C@@H](N)/C=C/P(=O)(O)O", "values": [{"measurement": "inhibition", "setting": "Enterococcus faecalis [1]", "result": 24, "unit": "%"}]}
{"smiles": "CC[C@@H](N)C(=O)CP(=O)(O)O", "values": [{"measurement": "inhibition", "setting": "Enterococcus faecalis [5]", "result": 26, "unit": "%"}]}
{"smiles": "C[C@@H](N)C(=O)CCP(=O)(O)O", "values": [{"measurement": "inhibition", "setting": "Enterococcus faecalis [5]", "result": 10, "unit": "%"}]}
{"smiles": "C[C@@H](N)C(O)C(O)P(=O)(O)O", "note": "(some centres undefined)", "values": [{"measurement": "inhibition", "setting": "Enterococcus faecalis [5]", "result": 32, "unit": "%"}]}
{"smiles": "C[C@@H](N)C(O)CP(=O)(O)O", "note": "(some centres undefined)", "values": [{"measurement": "inhibition", "setting": "Enterococcus faecalis [5]", "result": 25, "unit": "%"}]}
{"smiles": "C[C@@H](N)C(=O)CP(=O)(O)O", "values": [{"measurement": "inhibition", "setting": "Enterococcus faecalis [6]", "result": 71, "unit": "%"}, {"measurement": "pKi", "setting": "[2]", "result": 3.29}]}
{"smiles": "C[C@H](N)C(=O)CP(=O)(O)O", "values": [{"measurement": "inhibition", "setting": "Enterococcus faecalis [5]", "result": 14, "unit": "%"}]}
